Source: PubChem (several laboratories)
Sampled rows, rich in hits. Any-hit rate of the full collection: about 2.6%.
CHT block: inhibits the human high affinity choline transporter; Q9GZV3; CHT-expressing cells, membrane potential dye, choline response; hits give low values; B-score at 10 µM; 310,000 compounds, 0.86% hits; AID 488975;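 active means B-score over 3 SD under the library average, and starting fluorescence ratio not unusually high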;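 further: choline stimulus applied at its EC90 after an EC20 pre-addition; B-score computed on integrated fluorescence ratio after choline addition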
Target sequence (Q9GZV3 whole entry, looked up): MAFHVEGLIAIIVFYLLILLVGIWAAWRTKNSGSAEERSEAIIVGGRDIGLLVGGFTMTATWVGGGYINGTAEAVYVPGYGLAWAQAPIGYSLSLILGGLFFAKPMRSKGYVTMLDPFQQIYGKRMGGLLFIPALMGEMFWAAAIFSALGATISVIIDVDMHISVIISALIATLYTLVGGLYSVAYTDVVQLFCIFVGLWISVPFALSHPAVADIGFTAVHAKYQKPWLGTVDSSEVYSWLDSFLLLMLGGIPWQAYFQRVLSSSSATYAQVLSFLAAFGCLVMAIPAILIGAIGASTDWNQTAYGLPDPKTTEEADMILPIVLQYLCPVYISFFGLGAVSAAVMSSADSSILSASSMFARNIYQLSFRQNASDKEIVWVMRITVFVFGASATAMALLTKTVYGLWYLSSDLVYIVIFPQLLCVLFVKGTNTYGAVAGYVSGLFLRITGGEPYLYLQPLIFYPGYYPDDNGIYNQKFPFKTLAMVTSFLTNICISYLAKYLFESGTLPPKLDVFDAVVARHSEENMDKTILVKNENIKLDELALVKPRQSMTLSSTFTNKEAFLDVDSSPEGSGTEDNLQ
KCC2 mod: KCC2 (human) Cl- transport modulation | KCC2 cells, thallium flux FluoZin-2 fluorescence | B-score of Tl+ flux slope (higher = more flux/activation; lower = inhibition) at 10 µM | Q9H2X9 | 190,000 compounds, 2.2% hits;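 active means thallium flux slope and its plate-corrected score both differing from the plate sample mean at a set confidence after two filtering rounds, in either direction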;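 further: slope of fluorescence scaled to starting intensity during 10 to 20 s after thallium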
Rad51 HR inh: Rad51 (human) homologous recombination inhibition | inhibition, % at 10 µM | Q06609 | 200,000 compounds, 0.085% hits | AID 1385 | hRad51 DNA strand exchange, fluorescence dequenching;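 active means inhibition above 40% at the single screening dose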;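 further: 0% = DMSO control wells and 100% = blanks with heterologous ssDNA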
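Test system: preformed human Rad51 ssDNA filaments. Compound dosing: single dose, 10 µM final compound. Incubation: filaments 15 min 37 °C, then compound 30 min. Technique: FRET fluorescence dequenching, excitation 485 nm, emission 520 nm. Read-out basis: percent inhibition from fluorescence, normalised to plate control and blank means. Benchmarks: plate controls and plate blanks.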
CHT allo act: human CHT allosteric activation | AID 488977 | 310,000 compounds, 0.49% hits | Q9GZV3 | CHT-expressing cells, membrane potential dye, choline EC20; hits give high values; LV-AA mutant CHT in HEK293 cells | B-score at 10 µM;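 active means initial fluorescence not abnormally high and integrated response B-score, plate-corrected, over 3 SD above library mean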
CHT inh conf: confirmation of human choline transporter CHT inhibitors. CHT activity remaining % of control (hits give low values), % at 10 µM. CHT-expressing cells, choline membrane potential dye; LV-to-AA substituted CHT, HEK293 cells. 2,400 compounds, 70% hits. shares compounds with CHT block;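 active means choline transporter activity left, mean of duplicates at 10 µM, below buffer-only control mean minus 3 SD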;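 further: depolarization triggered by choline at its EC90 following an EC20 pre-addition; 0% = hemicholinium-3 full block and 100% = buffer-only control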
HEK293 CHT ctr: counter-screen for CHT inhibitors: effect in parental HEK293 cells; shares compounds with CHT block; membrane potential dye, choline response; active = decrease or increase beyond buffer ±3SD; membrane potential ratio readout (active if shifted either direction beyond buffer ±3SD; no single direction) at 10 µM; 2,400 compounds, 4% hits;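 further: parental cells lack the transporter so any hit is non-specific; ratio is peak minus trough fluorescence over baseline after EC90 choline challenge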
The depositor's hits bear a star; i = inactive; . = no result shown.

SMILES	CHT block	KCC2 mod	Rad51 HR inh	CHT allo act	CHT inh conf	HEK293 CHT ctr
COCCN1Cc2cccc(C(=O)NCc3ccccc3OC)c2C1=O	i	-0.47	-6	i	.	.
CCCCn1c(SCC(N)=O)nc2c(sc3ccccc32)c1=O	i	0.6	-1	i	.	.
CCn1cc(/C=C(\NC(=O)c2ccccc2F)C(=O)N2CCOCC2)c2ccccc21	-5.1*	.	.	i	46%*	i
COc1ccc(S(=O)(=O)Cc2ccc(C(=O)N3CCN(c4cccc(C)c4)C(C)C3)o2)cc1 (stereo unspecified)	-5.4*	.	2	i	i	i
O=C(COC(=O)c1ccc(Cl)c(S(=O)(=O)NCc2ccccc2)c1)NCC1CCCO1 (stereo unspecified)	i	-0.35	1	i	.	.
CC(C)CCOc1ccc(CO[C@@H]2[C@H]3OC(C)(C)O[C@H]3O[C@@H]2C(O)CO)cc1 (stereo partly specified)	i	.	.	i	.	.
CC(C)(C)n1nnnc1C(c1ccc(F)cc1)N(Cc1ccc(F)cc1)Cc1ccco1 (stereo unspecified)	i	0.1	2	i	.	.
O=C(NNS(=O)(=O)c1ccccc1[N+](=O)[O-])c1cc2ccccc2cc1O	-7.3*	.	.	i	62%*	i
COc1ccc(S(=O)(=O)Nc2nc3ccccc3nc2Nc2ccc3c(c2)OCO3)cc1	i	1.7	-30	i	.	.
COc1cccc(NC(=O)CCNS(=O)(=O)c2ccc3c(c2)CC(C)N3C(=O)C2CC2)c1 (stereo unspecified)	-5.2*	.	.	i	i	i
CCOC(=O)c1sc(NC(=O)CCN2CCN(C)CC2)c(C(=O)OCC)c1C	-5.3*	0.87	4	i	47%*	i
COc1ccc(CNC(=S)NC2CCCC2)cc1	-15*	-0.072	-16	i	i	i
COCCCNC(=O)Cn1cc(/C=C(\C#N)C(=O)NC2CCCC2)c2ccccc21	i	.	.	i	.	.
Cc1c(C)n(O)c2ccc3nonc3c12	-6.8*	0.018	.	i	6.2%*	i
CC12CCC(C(=O)NNc3ccc([N+](=O)[O-])cc3)(OC1=O)C2(C)C (stereo unspecified)	-10*	0.051	12	i	i	i
Cc1ccccc1C(=O)NNC(=S)NC(=O)c1ccccc1	-8.4*	30*	6	i	47%*	i
CC(=O)c1cccc(NC(=O)c2cccc(N3C(=O)c4ccccc4C3=O)c2)c1	i	.	.	i	.	.
Cc1ccc(S(=O)(=O)N(C)C)cc1NC(=O)C(C)N(C)Cc1sccc1C (stereo unspecified)	i	.	.	i	.	.
Cc1[nH]n(-c2ccccc2)c(=O)c1N=Nc1c(O)cc(S(=O)(=O)N(C)C)c2ccccc12	-8.5*	.	.	i	34%*	i
Cn1c(CNC(=O)CCNC(=O)c2cccc(F)c2)cc(=O)n(C)c1=O	i	.	.	i	.	.
CCCNC(=O)c1ccccc1NC(=O)c1ccc2c(c1)NC(=O)C(C)S2 (stereo unspecified)	-5.9*	.	.	i	65%*	i
O=C(NCc1ccco1)C(c1ccccc1)N(C(=O)Cc1cccs1)c1ccccc1F (stereo unspecified)	i	0.44	0	i	.	.
CC(C)(C)NC(=O)c1ccc(COc2ccccc2Br)o1	-6.3*	.	11	i	i	i
CC(C)NC(=O)CN(C(=O)CCC(=O)Nc1nccs1)c1ccc(C(C)C)cc1	i	.	.	i	.	.
CCCCOc1cccc(C(=O)NNC(=S)NC2CCCCC2)c1	-8.8*	-1.4	4	i	69%*	i
SMILES	CHT block	KCC2 mod	Rad51 HR inh	CHT allo act	CHT inh conf	HEK293 CHT ctr
COc1ccc(S(=O)(=O)N2CCN(C(=O)C3CC3)CC2)cc1	i	.	.	i	.	.
COc1cccc(-n2cc(-c3ccc(F)cc3)[nH]c2=S)c1	i	.	.	i	.	.
CN(CCC#N)C(=O)COC(=O)[C@H](Cc1ccccc1)N1C(=O)c2ccccc2C1=O	i	.	.	i	.	.
CSc1nc(-c2cccs2)c(C#N)c(=O)[nH]1	i	-1.3	-10	i	.	.
O=C(O)CCNC1C=CS(=O)(=O)C1 (stereo unspecified)	-6.2*	-0.0032	7	i	i	i
COc1ccc(-c2nc(NC3=NCCCCC3)sc2C)cc1	i	-0.13	2	i	.	.
CC1CCN(CCc2nc3cc(NS(=O)(=O)c4ccc(F)cc4)ccc3n2C)CC1	i	0.042	2	i	.	.
COc1ccc(N2CC(C(=O)N3CCN(C(=O)c4ccco4)CC3)CC2=O)cc1 (stereo unspecified)	i	.	.	i	.	.
Cc1occc1C(=O)NNS(=O)(=O)c1ccc([N+](=O)[O-])cc1	-5.1*	.	.	i	46%*	i
Nc1c(Cl)cc(-c2csc(NC(CO)c3nc4ccccc4n3CCOCCO)n2)cc1Cl (stereo unspecified)	i	.	-4	i	.	.
O=C(NN1C(=O)/C(=C/c2cccs2)SC1=S)c1ccncc1	-10*	-1.7	.	i	7.4%*	i
O=C(Nc1nccs1)c1ccc(NC(=O)C2CC=CCC2C(=O)O)cc1 (stereo unspecified)	i	-0.71	-8	i	.	.
CCOc1ccc(C(=O)NC(=S)N2CCN(c3ccc(C(F)(F)F)cc3[N+](=O)[O-])CC2)cc1	i	-0.59	-2	i	.	.
CC(=O)N1NC(=Nc2ccccc2)SC1(C)C	i	-1.1	1	i	.	.
O=C(Cn1c(=O)n(CCCCC(=O)NC2CCCC2)c(=O)c2ccccc21)NCCC1=CCCCC1	-7*	.	8	i	i	i
Cc1ccc(S(=O)(=O)N2[C@@H](c3ccc(Cl)cc3)C(C(=O)O)=CC[C@H]2c2ccc(Cl)c(Cl)c2)cc1	-6.2*	.	.	i	65%*	i
Nc1ccc2c(C(F)(F)F)cc(C(F)(F)F)nc2n1	i	-0.46	-70	i	.	.
Cc1cnc(C)c(N2CCN(Cc3nc(-c4cccc(F)c4F)oc3C)CC2)n1	-7.2*	-0.69	4	i	29%*	i
O=[N+]([O-])c1cn(Cc2ccccc2)cn1	i	-0.056	2	i	.	.
O=C(NCc1ccc(Cl)cc1)C(=O)NCC(c1cccnc1)N1CCN(c2ccc(F)cc2)CC1 (stereo unspecified)	i	-0.0041	1	i	.	.
CC(C)(C)C(=O)CN1C2=NCCCN2c2ccccc21	i	.	.	i	.	.
C=CCN(CC=C)S(=O)(=O)c1ccc2nc(NC(=O)C3CCCO3)sc2c1 (stereo unspecified)	-5*	-0.75	5	i	58%*	i
Cc1cc(C)n2nc(CNS(=O)(=O)c3ccc(C)c(C)c3)nc2n1	-6.9*	.	.	i	i	i
Cc1ccccc1-n1nnnc1Sc1nnnn1-c1ccccc1	-5*	-0.55	10	i	64%*	i
